Compound activity deposited in PubChem by several laboratories.
S1P4 agonist: activates the human S1P4 receptor; O95977; S1P4-expressing cell line, agonist reporter assay; activation, % at 4.98 µM; actives 0.35% (n = 220,000); AID 1509; in the data active = activation above about 11%;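 note: 0% = DMSO vehicle and 100% = reference agonist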
Target sequence (O95977 whole entry, looked up): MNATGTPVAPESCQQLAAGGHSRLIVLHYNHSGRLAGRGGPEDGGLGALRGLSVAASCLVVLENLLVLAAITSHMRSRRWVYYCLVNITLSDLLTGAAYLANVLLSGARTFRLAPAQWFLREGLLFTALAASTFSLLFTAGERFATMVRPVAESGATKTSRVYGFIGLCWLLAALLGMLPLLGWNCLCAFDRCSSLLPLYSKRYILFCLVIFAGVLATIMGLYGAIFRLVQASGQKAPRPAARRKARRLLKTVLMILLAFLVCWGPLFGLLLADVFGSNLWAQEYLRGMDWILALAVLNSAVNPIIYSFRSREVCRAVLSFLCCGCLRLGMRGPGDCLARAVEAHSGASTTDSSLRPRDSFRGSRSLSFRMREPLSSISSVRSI
S1P3 antag: blocks the human S1P3 receptor. Q99500. CHO S1P3 NFAT-BLA reporter, FRET fluorescence, antagonist mode. inhibition, % at 4.98 µM. actives 0.27% (n = 170,000);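 active = inhibition above the plate cutoff, the mean inhibition of test wells on that plate plus 3 SD, cut at about 28% in these data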;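 note: cells challenged with S1P at its EC80 of 0.8 µM; blue over green emission ratio from cleaved BLA substrate after 4 h stimulation; 0% = S1P-stimulated wells and 100% = unstimulated DMSO-only wells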
Efa HMGR inh: inhibitors of class II HMG-CoA reductase from Enterococcus faecalis; purified E. faecalis HMGR, NADPH absorbance 340 nm kinetic; inhibition, % at 10 µM; actives 0.41% (n = 190,000); AID 1066;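 active = inhibition above a set limit, the median over all tested compounds plus 3 SD, cut at about 9.5% in these data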;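 note: enzyme runs in reverse so mevalonate oxidation gives rising NADPH absorbance; 0% = complete reaction with DMSO and 100% = background rate lacking mevalonate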
Calb biofilm kill: mixtures killing C. albicans biofilm; C. albicans biofilm persisters + clotrimazole, fluorescence viability; primary screen in compound mixtures of four per well; inhibition, % at 7.6 µM; actives 0.02% (n = 120,000);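 active = inhibition above 30.3% in the primary screen of four-compound pools, then above 30% when the compound was retested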;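 note: compounds exposed to preformed 24 h biofilms for 48 h; 0% = untreated biofilm control and 100% = clotrimazole plus chlorhexidine kill blank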
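Incubation: 24 h biofilm formation, then 48 h compound exposure, 37 °C | Material: C. albicans biofilms | Buffer or medium: RPMI/MOPS medium, pH 7.0 | Measured by: 2-h Alamar Blue fluorescence, 535/590 nm excitation/emission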
Rad51 HR inh: Rad51 (human) homologous recombination inhibition. hRad51 DNA strand exchange, fluorescence dequenching. inhibition, % at 10 µM. actives 0.085% (n = 200,000);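 active = inhibition above 40% at the single screening dose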;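 note: 0% = DMSO control wells and 100% = blanks with heterologous ssDNA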
Target sequence (Q06609 whole entry, looked up): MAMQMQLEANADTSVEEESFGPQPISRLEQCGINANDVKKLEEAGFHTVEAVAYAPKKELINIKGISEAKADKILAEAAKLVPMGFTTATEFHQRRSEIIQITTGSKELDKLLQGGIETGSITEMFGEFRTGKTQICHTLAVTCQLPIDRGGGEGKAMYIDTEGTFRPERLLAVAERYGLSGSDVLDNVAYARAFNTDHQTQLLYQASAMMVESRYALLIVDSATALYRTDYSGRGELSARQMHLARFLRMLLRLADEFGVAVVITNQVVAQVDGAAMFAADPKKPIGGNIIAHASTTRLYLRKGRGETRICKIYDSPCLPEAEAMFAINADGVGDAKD
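Material: human Rad51–ssDNA filaments; Probe or stimulus: labelled 47-mer dsDNA for strand exchange; Doses: single 10 µM dose; Incubation: 37 °C 15-min filament assembly, 30-min compound preincubation, 15-min exchange; Technique: FRET fluorescence dequenching, excitation 485 nm, emission 520 nm; Measure: Fluorescence-based percent inhibition, control- and blank-normalised; Benchmarks: plate control and blank wells.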
S1P4 antagonist: blocks the human S1P4 receptor. S1P4-expressing cells, antagonist mode, reporter read-out. actives 0.26% (n = 220,000). inhibition, % at 4.98 µM. O95977; in the data active = inhibition above about 29%;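 note: 0% = wells stimulated with agonist and 100% = vehicle wells without agonist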
S1P4 antag conf: confirmation of human S1P4 receptor antagonists | shares compounds with S1P4 antagonist | inhibition, % at 4.98 µM | actives 71% (n = 520) | S1P4-expressing cell line, antagonist mode, reporter read-out; in the data active = inhibition above about 30%
S1P1 antagonist: blocks human S1P1, counter-screen for S1P4 antagonists; actives 37% (n = 520); cell-based S1P1 antagonist counterscreen, inhibition; shares compounds with S1P4 antagonist; inhibition, % at 4.98 µM; in the data active = inhibition above about 40%;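 note: receptor stimulated with S1P near its EC80; 0% = agonist stimulated wells and 100% = vehicle only wells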
An asterisk follows results filed as active; i = inactive; . = no result given. Rows were chosen to be rich in hits. Some 1.2% of all compounds tested hit in one or more screens of this group.

SMILES	S1P4 agonist	S1P3 antag	Efa HMGR inh	Calb biofilm kill	Rad51 HR inh	S1P4 antagonist	S1P4 antag conf	S1P1 antagonist
CCCCn1c(CCC(=O)O)ccc1-c1cccs1	3.5	-22.4	-8.1	.	-4.0	-9.6	.	.
c1ccc(-c2nnsc2-c2ncc[nH]2)cc1	-1.1	-12.1	1.3	4.2	7.9	-14.6	.	.
CCc1nnc(N/N=C/c2c(C)[nH]c3ccccc23)n1N	-0.1	11.4	1.6	15.7	9.6	96.7*	3.7	2.7
Cc1ccc(Oc2ccc(C(=O)NCc3ccncc3)cc2)cc1	-0.5	3.2	-1.4	14.0	2.9	-4.0	.	.
CCOC(=O)COc1ccc(C(=O)Nc2cccc(Cl)c2C)cc1	1.3	-0.9	-5.8	4.3	2.2	32.5*	0.7	-2.8
CC(Nc1ccc(F)cc1F)C(=O)NC(=O)NC1CCCCC1 (stereo not drawn)	1.8	-10.9	-0.8	-1.7	-3.0	30.2*	-3.7	15.1
CSC1=NCCN1C(=O)c1ccc(S(=O)(=O)N2CCCC2)cc1	-0.8	-9.1	-4.6	.	-0.4	-3.8	.	.
Cc1ccc2[nH]c(O)c(N=NC(N)=S)c2c1	1.2	-7.3	.	28.7	-5.9	14.1	.	.
N#Cc1cc(Oc2cccc3cccnc23)c(-n2nnc3ccccc32)cc1C#N	7.4	.	-1.4	.	2.4	33.6*	11.7	-19.7
Cc1nn(C)c(C)c1N1C(=O)c2cccc3c(Br)ccc(c23)C1=O	1.5	.	-10.7	7.8	2.1	44.1*	89.1*	84.7*
C/C(=N\NC(=O)c1ccc([N+](=O)[O-])cc1)c1c(O)cc(C)oc1=O	2.8	-23.3	-2.9	1.0	27.5	-11.1	.	.
COc1ccc([N+](=O)[O-])c(S(=O)(=O)c2ccc(Cl)cc2)n1	-1.4	-7.3	.	19.6	-2.1	92.8*	116.9*	103.6*
Cc1ccccc1CS(=O)(=O)c1nnc([C@H](Cc2ccccc2)NC(=O)OC(C)(C)C)o1	-1.7	.	-0.9	.	0.7	71.1*	108.3*	34.1
Cc1ccccc1NC(=O)N1CCc2ccccc2C1	0.7	-6.7	-3.1	12.8	-2.7	32.3*	80.1*	-6.8
Oc1c(C(c2ccccc2Cl)N2CCCC2)ccc2cccnc12 (stereo not drawn)	-0.5	-8.6	-8.3	7.4	-5.3	29.6*	112.2*	92.0*
O=c1c2c(-c3cccs3)csc2[nH]c(=S)n1-c1ccccc1	-1.4	.	-3.6	.	-9.7	-7.7	.	.
Cc1ccc(-c2cc(C(F)(F)F)c(C#N)c(=O)[nH]2)cc1	-0.7	-12.0	-2.2	4.8	.	-0.6	.	.
O=C(CCSc1ccccc1)NC1CCCCCC1	-0.3	0.5	0.5	4.4	-4.0	43.3*	3.1	26.4
O=C(Cn1ncc2c1-c1ccccc1OC2)N1CCc2ccccc21	0.0	9.9	-2.7	.	1.9	-2.7	.	.
O=C(Cn1ncc(Cl)c(Cl)c1=O)N1CCOCC1	-4.1	-5.0	-0.3	2.0	-1.6	44.1*	59.5*	26.6
O=C1C(Cl)=C(Nc2ccc3cn[nH]c3c2)C(=O)c2ccccc21	1.2	8.8	.	13.2	10.4	61.8*	94.7*	91.1*
O=C(N/N=C/c1cccc2cccnc12)c1ccccc1O	-2.0	-13.6	.	19.0	1.0	32.1*	100.9*	79.2*
O=C(/C=C/c1ccccc1)CC(O)(c1ccccc1)C(F)(F)F (stereo not drawn)	-2.1	.	4.1	.	1.5	46.9*	106.2*	41.4*
CCC(C)[C@@H](NC(=O)OC(C)(C)C)c1nnc(S(=O)(=O)Cc2cccc(C)c2)o1 (stereo partly drawn)	-4.4	-9.1	6.0	.	-0.4	76.4*	108.9*	31.2
Cn1c(=O)[nH]c(=O)c2c1nc([N+](=O)[O-])n2Cc1ccccc1	-0.8	-2.6	.	9.6	0.4	51.3*	67.5*	56.1*
SMILES	S1P4 agonist	S1P3 antag	Efa HMGR inh	Calb biofilm kill	Rad51 HR inh	S1P4 antagonist	S1P4 antag conf	S1P1 antagonist
COC(=O)C(CC(C)C)NC(=O)c1cccs1 (stereo not drawn)	3.2	-9.3	-1.4	13.8	-13.2	-16.4	.	.
c1ccc(CN2CCN(c3nc(N4CCOCC4)c4ccccc4n3)CC2)cc1	0.1	.	.	.	-4.8	36.2*	8.3	34.1
O=C(CCCN1C(=O)/C(=C/c2ccccc2Cl)SC1=S)NNC(=O)c1cccnc1	-0.2	-2.4	.	6.9	.	5.9	.	.
O=C(Nc1ccc(NC(=O)c2ccncc2)cc1)c1ccncc1	2.8	1.8	.	12.7	-7.8	-6.8	.	.
COCCCNC(=O)/C=C1\Sc2ccccc2N(Cc2ccccc2F)C1=O	0.2	-11.5	-0.5	8.0	-0.4	65.5*	0.2	13.3
Cc1ccc(C)c(OCC(=O)Nc2ccc3c(c2)OCO3)c1C	-0.2	7.8	-1.8	.	-6.9	30.1*	1.6	6.4
Cc1[nH]n2c(=O)cc(C(C)(C)C)nc2c1-c1ccccc1	1.2	-7.3	-4.3	.	-9.7	33.7*	0.7	12.2
O=C(CSc1nnnn1-c1ccccc1)NC1CCCc2ccccc21 (stereo not drawn)	-2.0	-6.7	-6.0	4.6	-1.6	-5.8	.	.
COc1ccc(-c2cc(-c3ccccc3)c(C#N)c(S(C)=O)n2)cc1 (stereo not drawn)	-3.9	.	-2.2	.	-7.4	54.0*	85.2*	19.3
Cc1[nH]c2ccccc2c1/C=N/Nc1nc2ccccc2[nH]1	1.2	22.8	.	19.5	-0.5	49.8*	56.8*	26.8
CCCS(=O)(=O)NCCc1cc2c(OC)ccc(OC)c2[nH]c1=O	-1.0	-1.2	-2.1	.	.	14.7	.	.
CC(=O)NN1C(=O)c2ccccc2NC1c1ccoc1 (stereo not drawn)	-0.3	-15.8	-2.0	10.4	4.2	0.6	.	.
COc1ccc(OC)c(NC=C2C(=O)OC3(CCCCC3)OC2=O)c1	3.6	-15.7	-6.3	.	-4.0	32.3*	-18.6	-3.2
COC(=O)Nc1sc(C(=O)N(C)C)c(C)c1C(=O)OC	0.7	.	-0.2	.	2.6	-8.7	.	.
Cc1ccc(-c2cc(C(F)F)n3ncc(C(=O)N4CCN5CCCC5C4)c3n2)cc1 (stereo not drawn)	0.4	-1.8	-5.4	.	2.0	-47.9	.	.
COc1ccc2cc(C(C)=O)c(=O)oc2c1	0.3	-6.5	-0.7	9.9	.	-23.4	.	.
O=S(=O)(c1ccc(N2CCCCCC2)nc1)N1CCCC1	-0.9	-5.4	-2.2	14.0	5.9	-8.7	.	.
COc1ccc(Nc2ccnc3ccccc23)cc1	1.8	14.6	-0.8	.	1.4	-16.3	.	.
Cc1cc(C)c2c(c1)cc(C)c1nnc(SCC(=O)N3CCCc4ccccc43)n12	0.3	-42.5	-1.4	6.9	-13.6	-23.2	.	.
